According to ChEMBL document CHEMBL4184332, “Discovery of Novel Nonsteroidal Anti-Inflammatory Drugs and Carbonic Anhydrase Inhibitors Hybrids (NSAIDs-CAIs) for the Management of Rheumatoid Arthritis” (J Med Chem, 2018):
Calls of active or inactive are those of the source.

Tests used:
Carbonic anhydrase 4 = Carbonic anhydrase 4 (Homo sapiens, UniProt P22748); assay: Inhibition of recombinant human carbonic anhydrase-4 incubated for 15 mins by stopped-flow CO2 hydrase assay
Carbonic anhydrase 1 [1] = target: T1, Carbonic anhydrase 1 (Homo sapiens, UniProt P00915); assay: Potency index, ratio of acetazolamide Ki to test compound Ki for recombinant human carbonic anhydrase-1
Outline: (§1)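 Recombinant human CA, made in house, in a stopped-flow CO₂ hydration assay. Conditions: 20 mM Hepes pH 7.5, 20 mM Na₂SO₄, 0.2 mM phenol red read at 557 nm, CO₂ 1.7-17 mM. Enzyme and inhibitor were preincubated 15 min at room temperature. Initial rates were corrected for the uncatalyzed rate. Ki came from nonlinear least squares, mean of three measurements. The ratio uses the acetazolamide Ki.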
Target sequence in this assay (P00915 2-261 limits assumed): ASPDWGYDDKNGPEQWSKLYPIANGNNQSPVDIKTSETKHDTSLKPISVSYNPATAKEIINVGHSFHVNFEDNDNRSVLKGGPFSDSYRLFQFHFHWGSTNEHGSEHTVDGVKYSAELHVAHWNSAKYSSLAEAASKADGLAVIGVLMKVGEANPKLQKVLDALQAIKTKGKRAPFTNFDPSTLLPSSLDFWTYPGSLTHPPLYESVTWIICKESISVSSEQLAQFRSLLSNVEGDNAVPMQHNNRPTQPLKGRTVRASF

Carbonic anhydrase 2 [2] = target: T2, Carbonic anhydrase 2 (Homo sapiens, UniProt P00918); assay: Inhibition of recombinant human carbonic anhydrase-2 incubated for 15 mins by stopped-flow CO2 hydrase assay
Carbonic anhydrase 12 = Carbonic anhydrase 12 (Homo sapiens, UniProt O43570); assay: Inhibition of recombinant human carbonic anhydrase-12 incubated for 15 mins by stopped-flow CO2 hydrase assay
Carbonic anhydrase 9 = Carbonic anhydrase 9 (Homo sapiens, UniProt Q16790); assay: Inhibition of recombinant human carbonic anhydrase-9 catalytic domain incubated for 15 mins by stopped-flow CO2 hydrase assay
Carbonic anhydrase 1 [3] = target: T1, Carbonic anhydrase 1; assay: Inhibition of recombinant human carbonic anhydrase-1 incubated for 15 mins by stopped-flow CO2 hydrase assay
Target sequence in this assay (P00915 whole entry): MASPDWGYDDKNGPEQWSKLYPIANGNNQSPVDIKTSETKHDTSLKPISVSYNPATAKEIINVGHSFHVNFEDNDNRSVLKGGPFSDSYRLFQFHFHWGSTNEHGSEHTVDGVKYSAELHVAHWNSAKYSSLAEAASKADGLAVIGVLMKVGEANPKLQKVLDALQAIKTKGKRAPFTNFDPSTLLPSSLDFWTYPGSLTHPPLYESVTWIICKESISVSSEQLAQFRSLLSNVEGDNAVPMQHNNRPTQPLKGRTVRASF

Rattus norvegicus [4] = assay: Antiarthritic activity in CFA-induced Sprague-Dawley rat rheumatoid arthritis model assessed as decrease in difference between weight burden on contralateral and ipsilateral paw at 5.8 mg/kg, po measured up to 75 mins by incapacitance test; assay type: functional, organism-based
Rattus norvegicus [5] = assay: Antiarthritic activity in CFA-induced Sprague-Dawley rat rheumatoid arthritis model assessed as increase in tolerated weight on ipsilateral paw at 5.8 mg/kg, po measured at 15 mins by paw pressure test; assay type: functional, organism-based
Outline: (§2)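 Rats: Sprague Dawley, 200-250 g, given 50 μl CFA intra-articularly into the tibiotarsal joint; controls got saline. On day 14, compounds in 1% CMC were given orally. An analgesimeter applied increasing pressure to the dorsal hind paw with a blunt conical probe until vocalization or withdrawal, read in grams, cut-off 120 g. Rats below 40 g or above 75 g before dosing were excluded. Values are mean (S.E.M.) of 8 rats from 2 experiments.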

Rattus norvegicus [6] = assay: Antiarthritic activity in CFA-induced Sprague-Dawley rat rheumatoid arthritis model assessed as tolerated weight on ipsilateral paw at 10 mg/kg, po measured at 15 mins by paw pressure test (reference value: 43.5 +/- 0.5 g); assay type: functional; outline: as §2
Rattus norvegicus [7] = assay: Antiarthritic activity in CFA-induced Sprague-Dawley rat rheumatoid arthritis model assessed as decrease in difference between weight burden on contralateral and ipsilateral paw at 0.1 mg/kg, po measured up to 75 mins by incapacitance test; assay type: functional, organism-based
Rattus norvegicus [8] = assay: Antiarthritic activity in CFA-induced Sprague-Dawley rat rheumatoid arthritis model assessed as difference between weight burden on contralateral and ipsilateral paw at 10 mg/kg, po measured at 15 to 30 mins by incapacitance test (reference value: 54.2 +/- 5.1 g); assay type: functional
Rattus norvegicus [9] = assay: Antiarthritic activity in CFA-induced Sprague-Dawley rat rheumatoid arthritis model assessed as tolerated weight on ipsilateral paw at 1 mg/kg, po measured at 15 mins by paw pressure test (reference value: 43.5 +/- 0.5 g); assay type: functional; outline: as §2
Rattus norvegicus [10] = assay: Antiarthritic activity in CFA-induced Sprague-Dawley rat rheumatoid arthritis model assessed as tolerated weight on ipsilateral paw at 1 mg/kg, po measured up to 30 mins by paw pressure test (reference value: 43.5 +/- 0.5 g); assay type: functional; outline: as §2
Rattus norvegicus [11] = assay: Antiarthritic activity in CFA-induced Sprague-Dawley rat rheumatoid arthritis model assessed as tolerated weight on ipsilateral paw at 10 mg/kg, po measured at 30 mins by paw pressure test (reference value: 43.5 +/- 0.5 g); assay type: functional; outline: as §2
Rattus norvegicus [12] = species on record: Rattus norvegicus; assay: Change in pain threshold of contralateral paw of CFA-induced Sprague-Dawley rat rheumatoid arthritis model by paw pressure test; assay type: organism-based; conditions: in vivo; outline: as §2
Rattus norvegicus [13] = assay: Antiarthritic activity in CFA-induced Sprague-Dawley rat rheumatoid arthritis model assessed as increase in tolerated weight on ipsilateral paw at 10 mg/kg, po measured up to 75 mins by paw pressure test; assay type: functional, organism-based; outline: as §2
Rattus norvegicus [14] = assay: Antiarthritic activity in CFA-induced Sprague-Dawley rat rheumatoid arthritis model assessed as difference between weight burden on contralateral and ipsilateral paw at 1 mg/kg, po measured at 15 to 30 mins by incapacitance test (reference value: 54.2 +/- 5.1 g); assay type: functional
Rattus norvegicus [15] = assay: Antiarthritic activity in po dosed CFA-induced Sprague-Dawley rat rheumatoid arthritis model assessed as decrease in difference between weight burden on contralateral and ipsilateral paw measured up to 60 mins by incapacitance test; assay type: functional, organism-based
Rattus norvegicus [16] = assay: Antiarthritic activity in po dosed CFA-induced Sprague-Dawley rat rheumatoid arthritis model assessed as increase in tolerated weight on ipsilateral paw measured up to 60 mins by paw pressure test; assay type: functional, organism-based; outline: as §2
Carbonic anhydrase 2 [17] = target: T2, Carbonic anhydrase 2; assay: Potency index, ratio of acetazolamide Ki to test compound Ki for recombinant human carbonic anhydrase-2; outline: as §1
Rattus norvegicus [18] = assay: Antiarthritic activity in CFA-induced Sprague-Dawley rat rheumatoid arthritis model assessed as tolerated weight on ipsilateral paw at 1 mg/kg, po measured at 30 mins by paw pressure test (reference value: 43.5 +/- 0.5 g); assay type: functional; outline: as §2
Rattus norvegicus [19] = assay: Antiarthritic activity in CFA-induced Sprague-Dawley rat rheumatoid arthritis model assessed as tolerated weight on ipsilateral paw at 0.1 mg/kg, po measured up to 30 mins by paw pressure test (reference value: 43.5 +/- 0.5 g); assay type: functional; outline: as §2
Rattus norvegicus [20] = assay: Antiarthritic activity in CFA-induced Sprague-Dawley rat rheumatoid arthritis model assessed as tolerated weight on ipsilateral paw at 0.1 mg/kg, po measured at 15 mins by paw pressure test (reference value: 43.5 +/- 0.5 g); assay type: functional; outline: as §2
Rattus norvegicus [21] = assay: Antiarthritic activity in CFA-induced Sprague-Dawley rat rheumatoid arthritis model assessed as difference between weight burden on contralateral and ipsilateral paw at 1 mg/kg, po measured at 30 mins by incapacitance test (reference value: 54.2 +/- 5.1 g); assay type: functional
Rattus norvegicus [22] = assay: Antiarthritic activity in CFA-induced Sprague-Dawley rat rheumatoid arthritis model assessed as increase in tolerated weight on ipsilateral paw at 0.1 mg/kg, po measured up to 45 mins by paw pressure test; assay type: functional, organism-based; outline: as §2
Rattus norvegicus [23] = assay: Antiarthritic activity in CFA-induced Sprague-Dawley rat rheumatoid arthritis model assessed as tolerated weight on ipsilateral paw at 10 mg/kg, po measured up to 30 mins by paw pressure test (reference value: 43.5 +/- 0.5 g); assay type: functional; outline: as §2
Rattus norvegicus [24] = assay: Antiarthritic activity in CFA-induced Sprague-Dawley rat rheumatoid arthritis model assessed as decrease in difference between weight burden on contralateral and ipsilateral paw at 10 mg/kg, po measured up to 75 mins by incapacitance test; assay type: functional, organism-based
Rattus norvegicus [25] = assay: Antiarthritic activity in CFA-induced Sprague-Dawley rat rheumatoid arthritis model assessed as increase in tolerated weight on ipsilateral paw at 1 mg/kg, po measured up to 60 mins by paw pressure test; assay type: functional, organism-based; outline: as §2
Rattus norvegicus [26] = assay: Antiarthritic activity in CFA-induced Sprague-Dawley rat rheumatoid arthritis model assessed as difference between weight burden on contralateral and ipsilateral paw at 10 mg/kg, po measured at 30 mins by incapacitance test (reference value: 54.2 +/- 5.1 g); assay type: functional
Rattus norvegicus [27] = assay: Antiarthritic activity in CFA-induced Sprague-Dawley rat rheumatoid arthritis model assessed as increase in tolerated weight on ipsilateral paw at 10 mg/kg, po measured at 15 mins by paw pressure test; assay type: functional, organism-based; outline: as §2
Rattus norvegicus [28] = assay: Antiarthritic activity in CFA-induced Sprague-Dawley rat rheumatoid arthritis model assessed as decrease in difference between weight burden on contralateral and ipsilateral paw at 10 mg/kg, po measured up to 60 mins by incapacitance test; assay type: functional, organism-based
Rattus norvegicus [29] = assay: Antiarthritic activity in CFA-induced Sprague-Dawley rat rheumatoid arthritis model assessed as increase in tolerated weight on ipsilateral paw at 6.2 mg/kg, po measured at 15 mins by paw pressure test; assay type: functional, organism-based; outline: as §2
Rattus norvegicus [30] = assay: Antiarthritic activity in CFA-induced Sprague-Dawley rat rheumatoid arthritis model assessed as decrease in difference between weight burden on contralateral and ipsilateral paw at 6.2 mg/kg, po measured up to 75 mins by incapacitance test; assay type: functional, organism-based
Rattus norvegicus [31] = assay: Antiarthritic activity in CFA-induced Sprague-Dawley rat rheumatoid arthritis model assessed as decrease in difference between weight burden on contralateral and ipsilateral paw at 0.1 mg/kg, po measured up to 45 mins by incapacitance test; assay type: functional, organism-based
Rattus norvegicus [32] = assay: Antiarthritic activity in CFA-induced Sprague-Dawley rat rheumatoid arthritis model assessed as increase in tolerated weight on ipsilateral paw at 1 mg/kg, po measured at 60 mins by paw pressure test; assay type: functional, organism-based; outline: as §2
Rattus norvegicus [33] = assay: Antiarthritic activity in CFA-induced Sprague-Dawley rat rheumatoid arthritis model assessed as difference between weight burden on contralateral and ipsilateral paw at 0.1 mg/kg, po measured at 15 to 30 mins by incapacitance test (reference value: 54.2 +/- 5.1 g); assay type: functional

Sequence of Carbonic anhydrase 12 (O43570 whole entry, the tested form may be a part): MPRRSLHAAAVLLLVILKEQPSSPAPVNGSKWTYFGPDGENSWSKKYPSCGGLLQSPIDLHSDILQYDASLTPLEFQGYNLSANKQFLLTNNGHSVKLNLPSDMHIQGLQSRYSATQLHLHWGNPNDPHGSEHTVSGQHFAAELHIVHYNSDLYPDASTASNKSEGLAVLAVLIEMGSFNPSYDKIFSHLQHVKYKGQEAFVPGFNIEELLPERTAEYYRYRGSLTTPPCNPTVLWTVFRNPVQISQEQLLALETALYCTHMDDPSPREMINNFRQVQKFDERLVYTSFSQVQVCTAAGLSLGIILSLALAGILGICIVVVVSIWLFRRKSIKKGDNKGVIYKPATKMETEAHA
Sequence of Carbonic anhydrase 4 (P22748 whole entry): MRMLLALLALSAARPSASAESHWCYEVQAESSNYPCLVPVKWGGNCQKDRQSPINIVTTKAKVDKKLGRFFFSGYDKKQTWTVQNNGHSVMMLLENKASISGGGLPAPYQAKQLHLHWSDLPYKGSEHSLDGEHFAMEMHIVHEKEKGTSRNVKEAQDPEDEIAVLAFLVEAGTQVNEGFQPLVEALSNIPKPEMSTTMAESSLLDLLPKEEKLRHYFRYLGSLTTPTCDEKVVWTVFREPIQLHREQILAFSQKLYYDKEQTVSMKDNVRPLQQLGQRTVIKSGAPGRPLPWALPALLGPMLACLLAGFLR

`CC(C(=O)NCCOc1ccc(S(N)(=O)=O)cc1)c1cccc(C(=O)c2ccccc2)c1` (racemic) showed a Ki (Carbonic anhydrase 4) of 77.7 nM, a Ratio Ki (Carbonic anhydrase 1 [1]) of 10 and a Ki (Carbonic anhydrase 2 [2]) of 6.7 nM. For the same molecule, the Ki (Carbonic anhydrase 12) was 8.6 nM, the Ki (Carbonic anhydrase 9) was 76.5 nM and the Ki (Carbonic anhydrase 1 [3]) was 21.3 nM.
In the case of `CC(C(=O)O)c1cccc(C(=O)c2ccccc2)c1` (configuration not stated), the Activity (Rattus norvegicus [4]) is reported as “Active” and the Activity (Rattus norvegicus [5]) is reported as “Active”.
`CC1=C(CC(=O)NCCc2ccc(S(N)(=O)=O)cc2)c2cc(F)ccc2/C1=C/c1ccc([S+](C)[O-])cc1` (configuration not stated) was tested, and the Activity (Rattus norvegicus [6]) was 62.5 g, the Ki (Carbonic anhydrase 4) was 6860 nM and the Activity (Rattus norvegicus [7]) was “inactive”. The Activity (Rattus norvegicus [8]) was 8.6 g, the Activity (Rattus norvegicus [9]) was 55 g and the Ki (Carbonic anhydrase 2 [2]) was 27.3 nM. It also gave a Ki (Carbonic anhydrase 12) of 94.4 nM, a Ki (Carbonic anhydrase 9) of 62.5 nM and an Activity (Rattus norvegicus [10]) of 55 g. The Activity (Rattus norvegicus [11]) was 64.2 g, the Activity (Rattus norvegicus [12]) was “Non-Toxic” and the Activity (Rattus norvegicus [13]) was “Active”. For the same molecule, the Activity (Rattus norvegicus [14]) was 22.3 g, the Ki (Carbonic anhydrase 1 [3]) was 64.9 nM and the Activity (Rattus norvegicus [15]) was “Dose-dependent effect”. The Activity (Rattus norvegicus [16]) was “Dose-dependent effect”.
`CC(C(=O)NCCc1ccc(S(N)(=O)=O)cc1)c1cccc(C(=O)c2ccccc2)c1` (racemic) gave a Ratio Ki (Carbonic anhydrase 2 [17]) of 1.86, a Ki (Carbonic anhydrase 4) of 3010 nM and an Activity (Rattus norvegicus [18]) of 53.3 g. For the same molecule, the Activity (Rattus norvegicus [19]) was 50 g, the Activity (Rattus norvegicus [20]) was 50 g and the Activity (Rattus norvegicus [21]) was 36.8 g. It also gave an Activity (Rattus norvegicus [9]) of 51.7 g, a Ki (Carbonic anhydrase 2 [2]) of 6.5 nM and a Ki (Carbonic anhydrase 12) of 54 nM. The Activity (Rattus norvegicus [22]) was “Active”, the Ki (Carbonic anhydrase 9) was 39.3 nM and the Activity (Rattus norvegicus [23]) was 56.7 g. The Activity (Rattus norvegicus [24]) was “Active”, the Activity (Rattus norvegicus [25]) was “Active” and the Activity (Rattus norvegicus [26]) was 28.6 g. For the same molecule, the Activity (Rattus norvegicus [12]) was “Non-Toxic”, the Activity (Rattus norvegicus [13]) was “Active” and the Activity (Rattus norvegicus [27]) was “Active”. For the same molecule, the Ki (Carbonic anhydrase 1 [3]) was 8.1 nM and the Activity (Rattus norvegicus [15]) was “Dose-dependent effect”.
`COc1ccc2cc(C(C)C(=O)NCCc3ccc(S(N)(=O)=O)cc3)ccc2c1` (racemic) was tested, and the Ki (Carbonic anhydrase 4) was 6030 nM, the Activity (Rattus norvegicus [21]) was 34.3 g and the Ki (Carbonic anhydrase 2 [2]) was 5.2 nM. The Ki (Carbonic anhydrase 12) was 91.9 nM, the Ki (Carbonic anhydrase 9) was 12.9 nM and the Activity (Rattus norvegicus [26]) was 29.3 g. For the same molecule, the Activity (Rattus norvegicus [12]) was “Non-Toxic”, the Ki (Carbonic anhydrase 1 [3]) was 19.1 nM and the Activity (Rattus norvegicus [16]) was “Dose-dependent effect”. The Activity (Rattus norvegicus [28]) was “Active”.
`O=C(O)Cc1ccccc1Nc1c(Cl)cccc1Cl` was tested, and the Activity (Rattus norvegicus [29]) was “Active” and the Activity (Rattus norvegicus [30]) was “Active”.
For `NS(=O)(=O)c1ccc(CCNC(=O)Cc2ccccc2Nc2c(Cl)cccc2Cl)cc1`, the Ki (Carbonic anhydrase 4) was 8650 nM, the Activity (Rattus norvegicus [18]) was 56.7 g and the Activity (Rattus norvegicus [31]) was “Active”. For the same molecule, the Activity (Rattus norvegicus [32]) was “inactive”, the Activity (Rattus norvegicus [20]) was 52.5 g and the Activity (Rattus norvegicus [21]) was 20.6 g. The Ki (Carbonic anhydrase 2 [2]) was 43.7 nM, the Ki (Carbonic anhydrase 12) was 90.2 nM and the Activity (Rattus norvegicus [22]) was “Active”. It also gave a Ki (Carbonic anhydrase 9) of 43.3 nM, an Activity (Rattus norvegicus [26]) of 14.7 g and an Activity (Rattus norvegicus [11]) of 66.3 g. The Activity (Rattus norvegicus [12]) was “Non-Toxic”, the Activity (Rattus norvegicus [13]) was “Active” and the Ki (Carbonic anhydrase 1 [3]) was 68.4 nM. It also gave an Activity (Rattus norvegicus [33]) of 39 g.
